Published values of several laboratories.
Each line is one published result; the experiments were not run side by side.
Target: Focal adhesion kinase 1 (PTK2, Homo sapiens, UniProt Q05397)

SMILES	effect on	mode	technique	concentration	endpoint	result
C[C@H]1CC[C@H](n2c3cnccc3c3cnc(Nc4ccc5c(n4)CCN(C(=O)CO)C5)nc32)CC1	cell-free assay	inhibitor	–	1 µM	remaining signal	69%
C#Cc1cc(-c2cc(Nc3nc(N[C@@H](C)c4ccc(F)cn4)ncc3Cl)n[nH]2)ccc1C=O	enzyme activity	inhibitor	–	0.2 µM	inhibition	31.2%
CCCCC(=O)Nc1ccc(-c2ccc3ncn(CCC)c(=O)c3c2)cn1	binding	–	competition with immobilised ligand	0.5 µM	remaining binding	87%
C#Cc1cnc(Nc2ccnc(CO)c2)nc1Nc1ccccc1S(C)(=O)=NC#N (stereo not shown)	cell-free assay	–	–	1 µM	remaining signal	40%
Cc1cc(O)c(-c2ccc([C@@H](C)CN(C)C)cc2)c2c1[nH]c(=O)c1sccc12	enzyme activity	inhibitor	–	0.1 µM	inhibition	8.92%
CO[C@@H]1[C@H](N(C)C(=O)c2ccccc2)C[C@H]2O[C@]1(C)n1c3ccccc3c3c4c(c5c6ccccc6n2c5c31)C(=O)NC4	enzyme activity	inhibitor	–	1 µM	inhibition	2%
COc1ccc2oc(-c3ccc4nc(N)oc4c3)c/c(=N\c3ccccc3NC(=O)CCN)c2c1	binding	–	–	1 µM	remaining binding	84%
C=CC(=O)N1CCC[C@@H](n2nc(-c3ccc(Oc4ccccc4)cc3)c3c(N)ncnc32)C1	enzyme activity	inhibitor	–	1 µM	inhibition	5%
Cc1ccc(NC(=O)c2ccnc(C(F)(F)F)c2)cc1-c1cc(OCCO)nc(N2CCOCC2)c1	cell-free assay	–	–	1 µM	remaining signal	100%
N#Cc1ccc(NC(=O)Nc2ccccc2)cc1	cell-free assay	–	competition with immobilised ligand	25 µM	remaining binding	100%
